Experimental data: ChEMBL document CHEMBL3792333, “The discovery of indole derivatives as novel hepatitis C virus inhibitors” (Eur J Med Chem, 2016)
Active and inactive are the calls of the source. The calls are words filed in the database; no cut-off is given here.

Legend:
[1] = tested on: Hepatitis C virus; assay: Antiviral activity against Hepatitis C virus JFH-1 infected in human Huh7.5.1 cells measured 48 hrs post infection by luciferase reporter gene assay; format: functional, organism-based, Hepacivirus hominis; details: JFH-1, Huh-7, 48 h
Summary of the method: (§1)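 Huh7.5.1 cells were seeded and grown 24 h at 37 °C, 5% CO₂. They were then treated with serially diluted compound and infected with Renilla luciferase-linked HCV(JFH-1) reporter virus. Luminescence was read at 48 hpi, and EC₅₀ and CC₅₀ were derived from it. SI is CC₅₀/EC₅₀. Results are the mean of three independent experiments with SD.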

[2] = Cytotoxicity against human Huh7.5.1 cells infected with Hepatitis C virus JFH-1 measured 48 hrs post infection by luciferase reporter gene assay; format: cell-based, Huh-7; summary of the method: as §1
[3] = Selectivity index, ratio of CC50 for human Huh7.5.1 cells infected with Hepatitis C virus JFH-1 to EC50 for Hepatitis C virus JFH-1 infected in human Huh7.5.1 cells; format: toxicity, cell-based, Huh-7; details: read-out: Ratio CC50/EC50; summary of the method: as §1
[4] = tested on: Hepatitis C virus; assay: Antiviral activity against Hepatitis C virus JFH-1 infected in human Huh7.5.1 cells assessed as inhibition of viral RNA replication at 5 uM treated 2 to 10 hrs post infection incubated for 24 hrs by luciferase reporter gene assay; format: functional, organism-based; details: Hepacivirus hominis, Huh-7
Summary of the method: (§2)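 Huh7.5.1 cells were seeded at 3×10⁴/well in 10% FBS-DMEM and grown overnight at 37 °C, 5% CO₂. Compound was added with 100 TCID₅₀ of HCV(JFH-1) Renilla luciferase reporter virus (0 h), or at -6 to 10 hpi. Cells were incubated 24 h at 37 °C, and luciferase activity was compared with 0.5% DMSO mock cultures.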

[5] = tested on: Hepatitis C virus; assay: Antiviral activity against Hepatitis C virus JFH-1 infected in human Huh7.5.1 cells assessed as inhibition of viral entry at 5 uM treated 1 hr post infection incubated for 24 hrs by luciferase reporter gene assay; format: functional, organism-based; details: Hepacivirus hominis, Huh-7; summary of the method: as §2
[6] = tested on: Hepatitis C virus; assay: Antiviral activity against Hepatitis C virus JFH-1 infected in human Huh7.5.1 cells assessed as inhibition of viral entry at 5 uM treated 2 to 6 hrs prior infection incubated for 24 hrs by luciferase reporter gene assay; format: functional, organism-based; details: Hepacivirus hominis, Huh-7; summary of the method: as §2
[7] = tested on: Hepatitis C virus; assay: Antiviral activity against Hepatitis C virus JFH-1 infected in human Huh7.5.1 cells assessed as inhibition of viral entry at 5 uM treated immediately after viral infection incubated for 24 hrs by luciferase reporter gene assay; format: functional, organism-based; details: Hepacivirus hominis, Huh-7; summary of the method: as §2
[8] = tested on: Hepatitis C virus; assay: Antiviral activity against Hepatitis C virus JFH-1 infected in human Huh7.5.1 cells assessed as inhibition of viral entry at 2 uM treated immediately after viral infection incubated for 24 hrs by luciferase reporter gene assay; format: functional, organism-based; details: Hepacivirus hominis, Huh-7; summary of the method: as §2
[9] = tested on: Hepatitis C virus; assay: Antiviral activity against Hepatitis C virus JFH-1 infected in human Huh7.5.1 cells assessed as inhibition of viral entry at 2 uM treated 2 to 6 hrs prior infection incubated for 24 hrs by luciferase reporter gene assay; format: functional, organism-based; details: Hepacivirus hominis, Huh-7; summary of the method: as §2
[10] = tested on: Hepatitis C virus; assay: Antiviral activity against Hepatitis C virus JFH-1 infected in human Huh7.5.1 cells assessed as inhibition of viral RNA replication at 2 uM treated 2 to 10 hrs post infection incubated for 24 hrs by luciferase reporter gene assay; format: functional, organism-based; details: Hepacivirus hominis, Huh-7; summary of the method: as §2
[11] = tested on: Hepatitis C virus; assay: Antiviral activity against Hepatitis C virus JFH-1 infected in human Huh7.5.1 cells assessed as inhibition of viral entry at 2 uM treated 1 hr post infection incubated for 24 hrs by luciferase reporter gene assay; format: functional, organism-based; details: Hepacivirus hominis, Huh-7; summary of the method: as §2

Row | SMILES | EC50 [1] | CC50 at 48 h [2] | selectivity ratio [3] | also measured
1 | CCCCN(CCCC)CC(O)Cn1cc(/C=C2/C(=O)N(c3ccccc3)N=C2C)c2ccccc21 (racemic) | > 50 µM | > 50 µM | – | –
2 | CC1=NN(c2ccc(C(F)(F)F)cc2)C(=O)/C1=C/c1cn(CC(O)CNCCCN2CCOCC2)c2ccccc12 (racemic) | 4.63 µM | 11.3 µM | 2.44 | –
3 | CC1=NN(c2ccccc2)C(=O)/C1=C/c1cn(C)c2ccccc12 | 21.2 µM | > 50 µM | > 2.36 | –
4 | CC1=NN(c2ccc(Cl)cc2)C(=O)/C1=C/c1cn(CC(O)CNCCCN2CCOCC2)c2ccccc12 (racemic) | 3.42 µM | 17.5 µM | 5.12 | –
5 | CC1=NN(c2ccccc2)C(=O)/C1=C/c1cn(C[C@@H](O)CNCCCN2CCOCC2)c2ccccc12 | 8.06 µM | 21.5 µM | 2.67 | –
6 | CC1=NN(c2ccc(C(F)(F)F)cc2)C(=O)/C1=C/c1cn(CC2CO2)c2ccccc12 (centres undefined) | 7.86 µM | 40.4 µM | 5.14 | –
7 | COc1ccc(N2N=C(C)/C(=C\c3cn(CC4CO4)c4ccccc34)C2=O)cc1 (centres undefined) | 2.06 µM | 11.9 µM | 5.76 | –
8 | CC1=NN(c2cccc(F)c2)C(=O)/C1=C/c1cn(CC2CO2)c2ccccc12 (centres undefined) | 2.65 µM | 25.6 µM | 9.67 | –
9 | CC1=NN(c2ccccc2)C(=O)/C1=C/c1cn(CC(O)CNCc2ccccc2)c2ccccc12 (racemic) | > 50 µM | > 50 µM | – | –
10 | CC1=NN(C)C(=O)/C1=C/c1cn(CC2CO2)c2ccccc12 (centres undefined) | > 50 µM | > 50 µM | – | –
11 | CCCCNCC(O)Cn1cc(/C=C2/C(=O)N(c3ccccc3)N=C2C)c2ccccc21 (racemic) | > 50 µM | > 50 µM | – | –
12 | CC1=NN(c2cccc(F)c2)C(=O)/C1=C/c1cn(CC(O)CNCCCN2CCOCC2)c2ccccc12 (racemic) | 0.92 µM | 21.5 µM | 23.3 | –
13 | CC1=NN(c2ccccc2F)C(=O)/C1=C/c1cn(CC(O)CNCCCN2CCOCC2)c2ccccc12 (racemic) | 2.79 µM | 34.2 µM | 12.3 | –
14 | CC1=NN(c2ccccc2)C(=O)/C1=C/c1cn(C[C@H](O)CNCCCN2CCOCC2)c2ccccc12 | 1.25 µM | > 50 µM | > 40 | –
15 | CC1=NN(c2ccccc2F)C(=O)/C1=C/c1cn(CC2CO2)c2ccccc12 (centres undefined) | 5.11 µM | 30.4 µM | 5.95 | –
16 | CC1=NN(c2cccc(F)c2)C(=O)/C1=C/c1cn(C[C@@H](O)CNCCCN2CCOCC2)c2ccccc12 | 5.87 µM | 23.3 µM | 3.97 | –
17 | CC1=NN(c2ccc(F)cc2)C(=O)/C1=C/c1cn(CC2CO2)c2ccccc12 (centres undefined) | 3.24 µM | > 50 µM | > 15.4 | –
18 | CC1=NN(c2ccccc2)C(=O)/C1=C/c1cn(CC2CO2)c2ccccc12 (centres undefined) | 5.78 µM | 46.3 µM | 8.02 | inhibition [4]: inactive; inhibition [5]: Active; inhibition [6]: Active; inhibition [7]: Active

Row | SMILES | EC50 [1] | CC50 at 48 h [2] | selectivity ratio [3] | also measured
19 | COc1ccc(N2N=C(C)/C(=C\c3cn(CC(O)CNCCCN4CCOCC4)c4ccccc34)C2=O)cc1 (racemic) | 2.05 µM | 15.4 µM | 7.53 | –
20 | CC1=NN(c2cccc(C(F)(F)F)c2)C(=O)/C1=C/c1cn(CC(O)CNCCCN2CCOCC2)c2ccccc12 (racemic) | 2.08 µM | 17.8 µM | 8.57 | –
21 | CC1=NN(c2ccc(F)cc2)C(=O)/C1=C/c1cn(CC(O)CNCCCN2CCOCC2)c2ccccc12 (racemic) | 1.02 µM | 46.5 µM | 45.6 | inhibition [8]: Active; inhibition [9]: Active; inhibition [10]: inactive; inhibition [11]: Active
22 | CC1=NN(c2cccc(C(F)(F)F)c2)C(=O)/C1=C/c1cn(CC2CO2)c2ccccc12 (centres undefined) | 5.94 µM | 25.1 µM | 4.23 | –
23 | CC1=NN(c2ccccc2)C(=O)/C1=C/c1cn(CC(O)CNCCCN2CCOCC2)c2ccccc12 (racemic) | 2.04 µM | 35.8 µM | 17.6 | –
24 | CC1=NN(c2ccc(F)cc2)C(=O)/C1=C/c1cn(C[C@H](O)CNCCCN2CCOCC2)c2ccccc12 | 0.72 µM | > 50 µM | > 69.4 | –
25 | CC1=NN(c2ccc(Cl)cc2)C(=O)/C1=C/c1cn(CC2CO2)c2ccccc12 (centres undefined) | 6.82 µM | 35.3 µM | 5.17 | –
26 | CC1=NN(c2ccccc2)C(=O)/C1=C/c1cn(CC2CC2)c2ccccc12 | 21.5 µM | > 50 µM | > 2.32 | –
27 | CC1=NN(c2ccccc2)C(=O)/C1=C/c1cn(CC(O)CNCCCCN2CCOCC2)c2ccccc12 (racemic) | 2.03 µM | 8.13 µM | 4 | –
28 | CC1=NN(c2cccc(F)c2)C(=O)/C1=C/c1cn(C[C@H](O)CNCCCN2CCOCC2)c2ccccc12 | 0.74 µM | 31.1 µM | 42 | –
29 | CC1=NN(c2ccccc2)C(=O)/C1=C/c1cn(CC(O)CN2CCOCC2)c2ccccc12 (racemic) | 21.9 µM | > 50 µM | > 2.29 | –
30 | CC1=NN(c2ccc(F)cc2)C(=O)/C1=C/c1cn(C[C@@H](O)CNCCCN2CCOCC2)c2ccccc12 | 7.12 µM | 34.6 µM | 4.86 | –
31 | CC1=NN(c2ccccc2)C(=O)/C1=C/c1cn(Cc2ccccc2)c2ccccc12 | 17.4 µM | > 50 µM | > 2.88 | –
32 | CC1=NN(c2ccc(C)cc2)C(=O)/C1=C/c1cn(CC2CO2)c2ccccc12 (centres undefined) | 3.06 µM | 13.2 µM | 4.24 | –
33 | CC1=NN(c2ccccc2)C(=O)/C1=C/c1c[nH]c2ccccc12 | 24.5 µM | > 50 µM | > 2.03 | –
34 | CC1=NN(c2ccccc2)C(=O)/C1=C/c1cn(CC(O)CNCCN2CCOCC2)c2ccccc12 (racemic) | 5.46 µM | 42.4 µM | 7.76 | –
35 | CC1=NN(c2ccc(C)cc2)C(=O)/C1=C/c1cn(CC(O)CNCCCN2CCOCC2)c2ccccc12 (racemic) | 1.83 µM | 36.2 µM | 19.8 | –
